Experimental data as given in ChEMBL document CHEMBL1156768, “The structure-activity relationship of the antimalarial ozonide arterolane (OZ277)” (J Med Chem, 2010).
In brackets after ≈: the same amount, converted by molar mass.

What was measured:
Plasmodium falciparum [1] = test: Antimalarial activity against chloroquine-resistant Plasmodium falciparum K1 infected in human A+ erythrocytes assessed as [3H]hypoxanthine incorporation by semiautomated micro dilution assay; assay type: functional, organism-based
Plasmodium falciparum [2] = test: Antimalarial activity against chloroquine-sensitive Plasmodium falciparum NF54 infected in human A+ erythrocytes assessed as [3H]hypoxanthine incorporation by semi-automated micro dilution assay; assay type: functional, organism-based
Plasmodium berghei [3] = test: Antiplasmodial activity against Plasmodium berghei infected in NMRI mice (Mus musculus) assessed as reduction of parasitaemia level at 10 mg/kg, perorally administered 1 day after post-infection measured after 3 days post-infection; assay type: functional; design: scale not given: the % may be the effect or the level left; conditions: route oral
Outline: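 Groups of five NMRI mice infected with P. berghei received a single oral dose on day 1 postinfection. Read-out was percent reduction in parasitemia on day 3 postinfection. Individual measurements differed by less than 10%.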

Plasmodium berghei [4] = test: Antiplasmodial activity against Plasmodium berghei infected in NMRI mice (Mus musculus) assessed as reduction of parasitaemia level at 3 mg/kg, perorally daily once for 3 consecutive days measured after 4 days post-infection; assay type: functional; design: scale not given: the % may be the effect or the level left; conditions: route oral
Outline: (§1)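 P. berghei-infected NMRI mice, in groups of five, were dosed orally at 3 mg/kg on days +1, +2 and +3 postinfection. Parasitemia reduction, survival time and cure were scored.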

Plasmodium berghei [5] = test: Antiplasmodial activity against Plasmodium berghei infected in NMRI mice (Mus musculus) assessed as mice (Mus musculus) survival days at 3 mg/kg, perorally daily once for 3 consecutive days measured after 4 days post-infection; assay type: functional; conditions: route oral; outline: as §1
Plasmodium berghei [6] = test: Antiplasmodial activity against Plasmodium berghei infected in NMRI mice (Mus musculus) assessed as curing of parasitaemia at 3 mg/kg, perorally daily once for 3 consecutive days measured after 30 days post-infection; assay type: functional; conditions: route oral; outline: as §1
[7] = Half life in Sprague-Dawley rat at 2.5 to 3.5 mg/kg, iv; assay type: ADME, organism-based; design: dose 2.5-3.5 mg/kg, route intravenous; conditions: in vivo
Outline: (§2)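 Rats received an IV infusion over 5-10 min through a jugular cannula at 2.5-3.5 mg/kg, in DMSO/aqueous buffer or propylene glycol/ethanol/water. Oral gavage used aqueous suspensions in HPMC or CMC with 0.4% Tween 80 and 0.5% benzyl alcohol. Carotid blood was sampled, and plasma was acetonitrile-precipitated and measured by LC/MS against plasma calibration standards. Values are averages of 2-3 determinations.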

[8] = Volume of distribution in Sprague-Dawley rat at 2.5 to 3.5 mg/kg, iv; assay type: ADME, organism-based; design: dose 2.5-3.5 mg/kg, route intravenous; conditions: in vivo; outline: as §2
[9] = Plasma clearance in Sprague-Dawley rat at 2.5 to 3.5 mg/kg, iv; assay type: ADME, organism-based; design: dose 2.5-3.5 mg/kg, route intravenous; outline: as §2
[10] = Oral bioavailability in Sprague-Dawley rat; assay type: ADME, organism-based; conditions: in vivo; outline: as §2
[11] = Blood clearance in Sprague-Dawley rat at 2.5 to 3.5 mg/kg, iv; assay type: ADME, organism-based; design: dose 2.5-3.5 mg/kg, route intravenous; conditions: whole blood; outline: as §2
Rattus norvegicus [12] = test: Liver toxicity in Sprague-Dawley rat at 300 mg/kg, po daily once for 5 days; assay type: organism-based; design: dose 300 mg/kg, route oral; conditions: in vivo, 120 h
Outline: (§3)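 Preliminary toxicology was run in male rats given daily oral doses for five days.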

Rattus norvegicus [13] = test: Lymphatic organ toxicity in Sprague-Dawley rat at 300 mg/kg, po daily once for 5 days; assay type: organism-based; design: dose 300 mg/kg, route oral; conditions: in vivo, 120 h; outline: as §3
Rattus norvegicus [14] = test: Renal toxicity in Sprague-Dawley rat at 300 mg/kg, po daily once for 5 days; assay type: organism-based; design: dose 300 mg/kg, route oral; conditions: in vivo, 120 h; outline: as §3
Rattus norvegicus [15] = test: Neurotoxicity in Sprague-Dawley rat at 300 mg/kg, po daily once for 5 days; assay type: toxicity, organism-based; design: dose 300 mg/kg, route oral; conditions: in vivo, 120 h; outline: as §3

Structure (SMILES)	IC50 (Plasmodium falciparum [1]) [ng/mL]	IC50 (Plasmodium falciparum [2]) [ng/mL]	Activity (Plasmodium berghei [3]) [%]	also measured
O=C(O)C[C@H]1CC[C@]2(CC1)OO[C@]1(O2)C2CC3CC(C2)CC1C3	34 (≈ 105 nM)	45 (≈ 140 nM)	95	
Cc1ccc(S(=O)(=O)O)cc1.NCCNC(=O)C[C@H]1CC[C@]2(CC1)OO[C@]1(O2)C2CC3CC(C2)CC1C3			99.9	
CC(C)(N)CNC(=O)NC[C@H]1CC[C@]2(CC1)OO[C@]1(O2)C2CC3CC(C2)CC1C3.Cc1ccc(S(=O)(=O)O)cc1	3.2	3.5	97	
CC(C)(N)Cn1nnnc1C[C@H]1CC[C@]2(CC1)OO[C@]1(O2)C2CC3CC(C2)CC1C3	2.3 (≈ 5.51 nM)	1.5 (≈ 3.59 nM)	98	
Cc1ccc(S(=O)(=O)O)cc1.NC1(CNC(=O)C[C@H]2CC[C@]3(CC2)OO[C@]2(O3)C3CC4CC(C3)CC2C4)CC1	0.4	0.52	99.9	
CC(C)(CN)CNC(=O)C[C@H]1CC[C@]2(CC1)OO[C@]1(O2)C2CC3CC(C2)CC1C3.CS(=O)(=O)O	0.46	0.49	99.9	
CC(C)(N)CNC(=O)N[C@H]1CC[C@]2(CC1)OO[C@]1(O2)C2CC3CC(C2)CC1C3.Cc1ccc(S(=O)(=O)O)cc1	8.4	6.2	63	
O=C(C[C@H]1CC[C@]2(CC1)OO[C@]1(O2)C2CC3CC(C2)CC1C3)N1CCN(CCO)CC1	1 (≈ 2.3 nM)	0.9 (≈ 2.07 nM)	96	
CC(C)(N)CNC(=O)[C@H]1CC[C@@]2(CC1)OO[C@@]1(O2)C2CC3CC(C2)CC1C3.Cc1ccc(S(=O)(=O)O)cc1	1.4	0.74	84	
NC(=O)CNC(=O)C[C@H]1CC[C@]2(CC1)OO[C@]1(O2)C2CC3CC(C2)CC1C3	3.9 (≈ 10.3 nM)	3.6 (≈ 9.51 nM)	99.6	
CC(C)(N)CNC(=O)CC[C@H]1CC[C@]2(CC1)OO[C@]1(O2)C2CC3CC(C2)CC1C3.Cc1ccc(S(=O)(=O)O)cc1	0.55	0.82	>99.9	Activity (Plasmodium berghei [4]): >99.9%; Survival (Plasmodium berghei [5]): 24.4 days; Activity (Plasmodium berghei [6]): 0%; half-life [7]: 1 h; Vd [8]: 12 L/kg; clearance [9]: 134 mL/min/kg; bioavailability [10]: 32%
CS(=O)(=O)N1CCN(C(=O)C[C@H]2CC[C@]3(CC2)OO[C@]2(O3)C3CC4CC(C3)CC2C4)CC1			<40	
Cc1ccc(S(=O)(=O)O)cc1.O=C(C[C@H]1CC[C@]2(CC1)OO[C@]1(O2)C2CC3CC(C2)CC1C3)N1CCNCC1	0.21	0.24	>99.9	Activity (Plasmodium berghei [4]): >99.9%; Activity (Plasmodium berghei [6]): 0%; half-life [7]: 1.7 h; Vd [8]: 25 L/kg; clearance [9]: 168 mL/min/kg; clearance [11]: 56.3 mL/min/kg; bioavailability [10]: 37%
NC(=O)C1CCN(C(=O)C[C@H]2CC[C@]3(CC2)OO[C@]2(O3)C3CC4CC(C3)CC2C4)CC1		1.7 (≈ 3.93 nM)	86	
CC(C)(N)CNC(=O)OC[C@H]1CC[C@]2(CC1)OO[C@]1(O2)C2CC3CC(C2)CC1C3.Cc1ccc(S(=O)(=O)O)cc1	0.22	0.36	>99.9	Activity (Plasmodium berghei [4]): >99.9%; Survival (Plasmodium berghei [5]): 9.8 days; Activity (Plasmodium berghei [6]): 0%
O=CN1CCN(C(=O)C[C@H]2CC[C@]3(CC2)OO[C@]2(O3)C3CC4CC(C3)CC2C4)CC1	0.39 (≈ 0.932 nM)	0.63 (≈ 1.51 nM)	99.8	

Structure (SMILES)	IC50 (Plasmodium falciparum [1]) [ng/mL]	IC50 (Plasmodium falciparum [2]) [ng/mL]	Activity (Plasmodium berghei [3]) [%]	also measured
CC(C)(N)CNC(=O)C[C@H]1CC[C@@]2(CC1)OO[C@@]1(O2)C2CC3CC(C2)CC1C3.Cc1ccc(S(=O)(=O)O)cc1	1.7	1.5	96	half-life [7]: 0.617 h; Vd [8]: 16 L/kg; clearance [9]: 298 mL/min/kg; bioavailability [10]: 15%
Cc1ccc(S(=O)(=O)O)cc1.N[C@H]1CC[C@H](NC(=O)C[C@H]2CC[C@]3(CC2)OO[C@]2(O3)C3CC4CC(C3)CC2C4)CC1			>99.9	Activity (Plasmodium berghei [4]): >99.9%; Survival (Plasmodium berghei [5]): 22 days; Activity (Plasmodium berghei [6]): 0%
O=C(O)C1CCN(C(=O)C[C@H]2CC[C@]3(CC2)OO[C@]2(O3)C3CC4CC(C3)CC2C4)CC1	19 (≈ 43.8 nM)	27 (≈ 62.3 nM)		
O=C(C[C@H]1CC[C@]2(CC1)OO[C@]1(O2)C2CC3CC(C2)CC1C3)NO	1.4 (≈ 4.15 nM)	2 (≈ 5.93 nM)	97	
O=C1CN(C(=O)C[C@H]2CC[C@]3(CC2)OO[C@]2(O3)C3CC4CC(C3)CC2C4)CCN1	0.6 (≈ 1.48 nM)	0.89 (≈ 2.2 nM)	99.2	
O=C(C[C@H]1CC[C@]2(CC1)OO[C@]1(O2)C2CC3CC(C2)CC1C3)N1CCS(=O)(=O)CC1			<40	
CC(C)(N)CNC(=O)[C@H]1CC[C@]2(CC1)OO[C@]1(O2)C2CC3CC(C2)CC1C3.Cc1ccc(S(=O)(=O)O)cc1	0.66	0.25	96	
O=C(C[C@H]1CC[C@]2(CC1)OO[C@]1(O2)C2CC3CC(C2)CC1C3)N1CCCCC1	1.6 (≈ 4.11 nM)	1.6 (≈ 4.11 nM)		
O=C(C[C@H]1CC[C@]2(CC1)OO[C@]1(O2)C2CC3CC(C2)CC1C3)N1CCC(O)CC1	0.49 (≈ 1.21 nM)	0.76 (≈ 1.87 nM)	99.7	half-life [7]: 11 h; Vd [8]: 36 L/kg; clearance [9]: 37 mL/min/kg; bioavailability [10]: 5%
O=C(C[C@H]1CC[C@]2(CC1)OO[C@]1(O2)C2CC3CC(C2)CC1C3)N1CCOCC1	1.7 (≈ 4.34 nM)	3 (≈ 7.66 nM)	99.8	
NC(=O)C[C@H]1CC[C@]2(CC1)OO[C@]1(O2)C2CC3CC(C2)CC1C3	0.91 (≈ 2.83 nM)	1.1 (≈ 3.42 nM)	97	
Cc1ccc(S(=O)(=O)O)cc1.NCCCNC(=O)C[C@H]1CC[C@]2(CC1)OO[C@]1(O2)C2CC3CC(C2)CC1C3	3.5	2.3	99.9	
C[C@H]1[C@@H](O)O[C@@H]2O[C@@]3(C)CC[C@H]4[C@H](C)CC[C@@H]1[C@@]24OO3 [ARTENIMOL]				Vd [8]: 3 L/kg; clearance [9]: 72 mL/min/kg
C[C@H]1[C@H](OC(=O)CCC(=O)O)O[C@@H]2O[C@@]3(C)CC[C@H]4[C@H](C)CC[C@@H]1[C@@]24OO3 [ARTESUNATE]				Activity (Plasmodium berghei [4]): 70%; Survival (Plasmodium berghei [5]): 9.2 days; Activity (Rattus norvegicus [12]): Non-toxic; Activity (Rattus norvegicus [13]): Non-toxic; Activity (Rattus norvegicus [14]): Non-toxic; Activity (Rattus norvegicus [15]): Non-toxic
CCN(CC)CCCC(C)Nc1ccnc2cc(Cl)ccc12 (configuration not stated) [CHLOROQUINE]				Survival (Plasmodium berghei [5]): 9.4 days
OC(c1cc(C(F)(F)F)nc2c(C(F)(F)F)cccc12)C1CCCCN1 (configuration not stated) [MEFLOQUINE]				Activity (Plasmodium berghei [4]): 99%; Survival (Plasmodium berghei [5]): 15.8 days
